Cl transport mod – modulators of human KCC2 chloride dependent transport; Q9H2X9; B-score of Tl+ flux slope (higher = more flux/activation; lower = inhibition) at 10 µM; KCC2 cells, thallium flux FluoZin-2 fluorescence; 190,000 compounds, 2.2% hits;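 active = thallium flux slope and its plate-corrected score both differing from the plate sample mean at a set confidence after two filtering rounds, in either direction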;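 note: slope of fluorescence scaled to starting intensity during 10 to 20 s after thallium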
KCNQ1 act – human KCNQ1 channel potentiation or activation; AID 2648; 310,000 compounds, 0.35% hits; P51787; B-score at 10 µM; CHO-K1 KCNQ1, thallium flux FluxOR fluorescence; stronger effect = higher value;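 active = fluorescence ratio B-score, a plate-corrected score, at least three library SD, with initial intensity B-score within 5 SD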
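System: Stable KCNQ1 CHO-K1 line | Incubation: 90 min dye loading and 20 min compound exposure, both at room temperature | Measure: Ratio B score | Medium: Assay buffer for compound exposure, DMSO matched across wells | Compound dosing: Single-concentration screen | Probe or stimulus: K+/Tl+ depolarizing stimulus | Measured by: Kinetic FluxOR fluorescence, 10 s baseline plus 110 s post-stimulus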
hERG protect – shields human hERG channel from block by proarrhythmic agents. activation (rescue from dofetilide block), less the hit threshold, % at 10 µM. CHO-hERG, FluxOR thallium flux, dofetilide IC70 present. AID 1511. 310,000 compounds, 0.51% hits. Q12809;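 active = activation above the mean of controls blocked by dofetilide plus 5 SD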;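 note: thallium influx through hERG after potassium depolarization seen as dye fluorescence rise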
KCNK3 block – human KCNK3 channel inhibition, primary screen; CHO-KCNK3 thallium flux, FluxOR fluorescence; stronger effect = lower value; B-score at 10 µM; 340,000 compounds, 0.84% hits; AID 602410;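 active = B-score under library mean minus 4 SD, starting fluorescence ratio at most library mean plus 5 SD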;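 note: more negative B-score means stronger inhibition of thallium flux through KCNK3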
KCNK9 inh – inhibitors of human KCNK9 two-pore domain potassium channel. Q9NPC2. HEK293 KCNK9, FluxOR thallium flux fluorescence; stronger effect = lower value. B-score at 10 µM. 310,000 compounds, 1.2% hits. AID 488922;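 active = ratio B-score over 3 SD below the library mean, with starting fluorescence within 5 SD of its mean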;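 note: negative B-score means less thallium flux so channel inhibition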
Target sequence (Q9NPC2 whole entry, looked up, the tested form may be a part): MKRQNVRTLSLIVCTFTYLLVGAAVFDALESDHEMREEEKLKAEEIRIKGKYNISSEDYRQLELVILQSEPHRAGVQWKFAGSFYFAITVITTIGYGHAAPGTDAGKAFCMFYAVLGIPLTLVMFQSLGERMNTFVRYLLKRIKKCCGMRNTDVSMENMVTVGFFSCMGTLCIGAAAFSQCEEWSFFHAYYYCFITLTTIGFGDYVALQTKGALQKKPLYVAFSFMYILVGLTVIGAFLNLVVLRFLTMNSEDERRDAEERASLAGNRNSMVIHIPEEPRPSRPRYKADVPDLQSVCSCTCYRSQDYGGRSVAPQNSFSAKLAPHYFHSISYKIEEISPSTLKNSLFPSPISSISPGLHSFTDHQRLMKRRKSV
KCNQ1 block – blocks the human KCNQ1 potassium channel; P51787; CHO-K1 KCNQ1, FluxOR thallium flux fluorescence; stronger effect = higher value; B-score at 10 µM; 310,000 compounds, 1.3% hits; AID 2642;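 active = compounds whose thallium flux B-score, printed positive for inhibition, exceeds three library SD while starting fluorescence stays within three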;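 note: channel opened by potassium depolarization with thallium stimulus after 20 min compound exposure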
Hits are given with their value. A selection: hits, their analogues and other compounds. The true share with any hit is near 4.1%.

Screening Cc1ccc(S(=O)(=O)c2nc(-c3ccc(F)cc3)oc2N2CCOCC2)cc1 returned KCNQ1 act inactive, hERG protect inactive, KCNK3 block inactive, KCNK9 inh inactive and KCNQ1 block inactive.
For O=c1cc(C(F)(F)F)oc2c1ccc1ccccc12 the results were Cl transport mod inactive, KCNQ1 act inactive, hERG protect inactive, KCNK3 block inactive, KCNK9 inh inactive and KCNQ1 block inactive.
Screening Cc1cccc(C2C3=C(Nc4[nH]n(-c5ccccc5)c(=O)c42)c2ccccc2C3=O)c1 (centres undefined) returned Cl transport mod inactive, KCNQ1 act inactive, hERG protect inactive, KCNK3 block inactive, KCNK9 inh -7.5 and KCNQ1 block inactive.
`Cn1c(SCc2c(Cl)cccc2Cl)nc(C(F)(F)F)cc1=O` gave Cl transport mod inactive, KCNQ1 act inactive, hERG protect inactive, KCNK3 block inactive, KCNK9 inh -6.7 and KCNQ1 block inactive.
CCC(=O)Nc1ccc(C(=O)CSc2nc3ccccc3cc2CC)cc1 was read as KCNQ1 act inactive, hERG protect inactive, KCNK3 block inactive, KCNK9 inh -7.18 and KCNQ1 block inactive.
For CC(C)NC(=O)Nc1n[nH]c(Nc2ccc(Cl)cc2)n1 the results were Cl transport mod inactive, KCNQ1 act inactive, hERG protect 5.3, KCNK3 block inactive, KCNK9 inh inactive and KCNQ1 block inactive.
`COc1cccc(C(=O)Nc2nc(-c3ccccc3)c(-c3ccccc3)o2)c1` gave Cl transport mod 29, KCNQ1 act 9, hERG protect inactive, KCNK3 block inactive, KCNK9 inh inactive and KCNQ1 block inactive.
For COC(=O)c1cn(NC(=O)CCC2CCCC2)c(=O)c2ccccc12 the results were Cl transport mod inactive, KCNQ1 act inactive, hERG protect 5.8, KCNK3 block inactive, KCNK9 inh inactive and KCNQ1 block inactive.
O=C(c1ccccc1)N1N=C(c2ccccc2)CC1c1ccc2nccnc2c1 (centres undefined) was read as Cl transport mod inactive, KCNQ1 act inactive, hERG protect inactive, KCNK3 block inactive, KCNK9 inh inactive and KCNQ1 block inactive.
`O=C(COC(=O)C12CC3CC(CC(C3)C1)C2)NCCCc1ccccc1` gave Cl transport mod inactive, KCNQ1 act 23, hERG protect inactive, KCNK3 block inactive, KCNK9 inh inactive and KCNQ1 block inactive.
`CC(OC(=O)c1ccc(F)cc1)C(=O)Nc1nc(-c2cccc([N+](=O)[O-])c2)cs1` (centres undefined) gave Cl transport mod inactive, KCNQ1 act inactive, hERG protect inactive, KCNK3 block inactive, KCNK9 inh -7.4 and KCNQ1 block inactive.
Screening COc1ccc(C(=O)NNC(=O)C(=O)Nc2ccc(C)cc2)cc1 returned KCNQ1 act 41, hERG protect 15, KCNK3 block inactive, KCNK9 inh inactive and KCNQ1 block inactive.
For CN=C(Nc1cc(Cl)ccc1Cl)SC1CC(=O)N(c2ccc(C(=O)OC)cc2)C1=O (centres undefined) the results were KCNQ1 act inactive, hERG protect inactive, KCNK3 block inactive, KCNK9 inh -8.01 and KCNQ1 block inactive.
For Cc1cc(Cl)n2c(nc3ccccc32)c1C#N the results were Cl transport mod inactive, KCNQ1 act inactive, hERG protect inactive, KCNK3 block inactive, KCNK9 inh inactive and KCNQ1 block 6.
`O=C(CSC(=S)N1CCCCC1)N1N=CCC1c1ccccc1` (centres undefined) gave Cl transport mod inactive, KCNQ1 act inactive, hERG protect inactive, KCNK3 block inactive, KCNK9 inh inactive and KCNQ1 block inactive.
For Cc1ccc(S(=O)(=O)N(C)C)cc1NC(=O)COC(=O)/C(=C/c1ccc(F)cc1)c1cccs1 the results were Cl transport mod inactive, KCNQ1 act inactive, hERG protect inactive, KCNK3 block inactive, KCNK9 inh -7.3 and KCNQ1 block inactive.
Cc1nnc2ccc(-c3ccc(NS(=O)(=O)c4ccc(Cl)s4)cc3)nn12 was read as KCNK3 block inactive.
For O=C1CN(C(=O)CSc2nc3cc(Cl)ccc3c(=O)n2Cc2ccccc2)c2ccccc2N1 the results were Cl transport mod 24, KCNQ1 act inactive, hERG protect inactive, KCNK3 block inactive, KCNK9 inh inactive and KCNQ1 block inactive.
For Cc1cc(NC(=O)CSc2nc(-c3ccc(Cl)cc3)cs2)no1 the results were Cl transport mod inactive, KCNQ1 act inactive, hERG protect inactive, KCNK3 block inactive, KCNK9 inh inactive and KCNQ1 block inactive.

High-throughput results as filed in PubChem.
